Assay results: ChEMBL document CHEMBL4732250, “Investigations on substituted (2-aminothiazol-5-yl)(imidazo[1,2-a]pyridin-3-yl)methanones for the treatment of Alzheimer's disease” (Bioorg Med Chem, 2021)
Calls of active or inactive are those of the source. The calls are words filed in the database; no cut-off is given here.

How the values were obtained:
[1] = system: Rattus norvegicus; experiment: Antiinflammatory activity in Sprague-Dawley rat acute model of carrageenan-induced paw edema assessed as inhibition of rat paw edema at 50 mg/kg, po pre treated for 1 hr followed by carrageenan-stimulation and measured after 3 hrs by plethysmometeric method relative to control; format: functional; conditions: time 4 hrs
Method in brief: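 SD rats of either sex, 150–200 g, n = 6, dosed orally in 0.2% agar suspension. After 1 h, 0.1 mL 1% carrageenan in saline injected into the left hind sub-plantar paw. Paw volume measured by mercury plethysmometer before and 3 h after injection. % edema inhibition calculated. Mean ± SEM.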

[2] = system: Rattus norvegicus; experiment: Antialzheimer activity against AlCl3-induced Sprague-Dawley rat assessed as reduction in plaque formation in the cortex region at 50 mg/kg, po after 28 days by congo red staining based microscopic method; format: functional, organism-based; conditions: time 28.0 day
Method in brief: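 Cortical amyloid plaques in Congo red-stained brain sections viewed at 100X. Rats had 28 days of oral dosing in 0.2% agar plus AlCl3 4.2 mg/kg i.p.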

[3] = system: Rattus norvegicus; experiment: Antiinflammatory activity in Sprague-Dawley rat chronic model of formalin-induced paw edema assessed as inhibition of rat paw edema at 50 mg/kg, po pre treated for 1 hr followed by formalin-stimulation and measured after 1 day by plethysmometeric method relative to control; format: functional; conditions: 24 h
Method in brief: (§1)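 Chronic paw edema. Oral pre-dose in 0.2% agar; after 1 h, 0.1 mL 2% formalin in saline injected into the left hind sub-plantar paw, repeated on 5 consecutive days. Paw volume by plethysmometer. % inhibition of edema size relative to disease control, days 1–5. n = 6, mean ± SEM, one-way ANOVA with Tukey's test.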

[4] = system: Rattus norvegicus; experiment: Antiinflammatory activity in Sprague-Dawley rat chronic model of formalin-induced paw edema assessed as inhibition of rat paw edema at 50 mg/kg, po pre treated for 1 hr followed by formalin-stimulation and measured after 2 days by plethysmometeric method relative to control; format: functional; conditions: 48 h, time 2 day; method in brief: as §1
[5] = system: Rattus norvegicus; experiment: Antiinflammatory activity in Sprague-Dawley rat chronic model of formalin-induced paw edema assessed as inhibition of rat paw edema at 50 mg/kg, po pre treated for 1 hr followed by formalin-stimulation and measured after 3 days by plethysmometeric method relative to control; format: functional; conditions: 72 h, time 3 day; method in brief: as §1
[6] = system: Rattus norvegicus; experiment: Antiinflammatory activity in Sprague-Dawley rat chronic model of formalin-induced paw edema assessed as inhibition of rat paw edema at 50 mg/kg, po pre treated for 1 hr followed by formalin-stimulation and measured after 4 days by plethysmometeric method relative to control; format: functional; conditions: 96 h, time 4 day; method in brief: as §1
[7] = system: Rattus norvegicus; experiment: Antiinflammatory activity in Sprague-Dawley rat chronic model of formalin-induced paw edema assessed as inhibition of rat paw edema at 50 mg/kg, po pre treated for 1 hr followed by formalin-stimulation and measured after 5 day by plethysmometeric method relative to control; format: functional; conditions: 120 h; method in brief: as §1
[8] = system: Rattus norvegicus; experiment: Antialzheimer activity against AlCl3-induced Sprague-Dawley rat assessed as improved in spatial working memory at 50 mg/kg, po for 7 to 28 days by elevated plus maze test; format: functional, organism-based; conditions: time 7-28 day
[9] = system: Rattus norvegicus; experiment: Antialzheimer activity against AlCl3-induced Sprague-Dawley rat assessed as improved in learning memory by measuring suppression of CAR at 50 mg/kg, po for 7 to 28 days by pole test; format: functional, organism-based; conditions: time 7-28 day
Method in brief: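 Cook's pole-climbing apparatus used for conditioned avoidance response with foot shock, in acquisition and test sessions. Rats received oral dosing in 0.2% agar plus AlCl3 4.2 mg/kg i.p. daily for 28 days. CAR was recorded on days 7, 14, 21 and 28. n = 6 per group.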

[10] = system: Rattus norvegicus; experiment: Antialzheimer activity against AlCl3-induced Sprague-Dawley rat assessed as improved in working memory at 50 mg/kg, po for 7 to 28 days by Y maze test; format: functional, organism-based; conditions: time 7-28 day
Method in brief: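 Y-maze: rats trained for 5 consecutive days. Arm entries recorded; SAP = total entries minus two; % alteration = actual ÷ maximum alteration × 100. Assessed on days 7, 14, 21 and 28 of daily oral dosing in 0.2% agar plus AlCl3 4.2 mg/kg i.p. n = 6, two-way ANOVA with Tukey's test.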

[11] = Toxicity in AlCl3-induced Sprague-Dawley rat assessed as reduction in HGB level at 50 mg/kg, po after 28 days by automated haematology analyser; format: organism-based; conditions: in vivo, 672 h, time 28 day
Method in brief: (§2)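 On day 29 of the AlCl3 model (28 days of oral dosing), blood was drawn from the retro-orbital sinus under isoflurane into heparinized tubes. Haemoglobin and haematocrit were measured on a haematology analyser.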

[12] = Toxicity in AlCl3-induced Sprague-Dawley rat assessed as reduction in HCT level at 50 mg/kg, po after 28 days by automated haematology analyser; format: organism-based; conditions: in vivo, 672 h, time 28 day; method in brief: as §2
[13] = Toxicity in AlCl3-induced Sprague-Dawley rat assessed as reduction in serum albumin level at 50 mg/kg, po after 28 days by automated analyser; format: organism-based; conditions: in vivo, 672 h, time 28 day
Method in brief: (§3)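 Under isoflurane, retro-orbital blood was collected into non-heparinized tubes after the 28-day AlCl3 model with oral dosing. Serum % albumin and total protein were measured on an automated clinical chemistry analyser.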

[14] = system: Rattus norvegicus; experiment: Antialzheimer activity against AlCl3-induced Sprague-Dawley rat assessed as reduction in brain LPO activity at 50 mg/kg, po after 28 days by UV-VIS spectrophotometric method; format: functional, organism-based; conditions: time 28.0 day
Method in brief: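 Brain LPO as MDA by the TBA reaction. AlCl3 model: oral dosing in 0.2% agar for 28 days plus AlCl3 4.2 mg/kg i.p. daily. Day-29 brains were homogenized in HBSS pH 7.4 and the pellet resuspended. Reaction with SDS, acetic acid pH 3.5 and TBA at 95 °C for 1 h, then n-butanol:pyridine extraction. Read at 532 nm, extinction coefficient applied, per gram organ. n = 6.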

[15] = system: Rattus norvegicus; experiment: Antialzheimer activity against AlCl3-induced Sprague-Dawley rat assessed as change in brain SODactivity at 50 mg/kg, po after 28 days; format: functional, organism-based; conditions: time 28.0 day
Method in brief: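 Brain SOD activity. Rats were dosed orally for 28 days in 0.2% agar suspension, each followed by AlCl3 4.2 mg/kg i.p. Brains were taken on day 29, washed in saline and homogenized in chilled 50 mM Tris pH 8.2. Triton X-100 treatment at 4 °C, 30 min, then centrifugation. Pyrogallol was added and A420 read at 0 and 9 min, per gram fresh tissue. n = 6.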

[16] = system: Rattus norvegicus; experiment: Antialzheimer activity against AlCl3-induced Sprague-Dawley rat assessed as reduction in hippocampal neuronal degeneration at 50 mg/kg, po after 28 days by H and E staining based microscopic method; format: functional, organism-based; conditions: time 28.0 day
Method in brief: (§4)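 Hippocampal neuronal degeneration. After 28 days of oral dosing in 0.2% agar with daily AlCl3 4.2 mg/kg i.p., brain sections were HE-stained and hippocampal regions examined at 100X.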

[17] = Toxicity in AlCl3-induced Sprague-Dawley rat assessed as stomach lesion at 50 mg/kg, po after 28 days by H and E staining based microscopic method; format: organism-based; conditions: in vivo, 672 h, time 28 day
Method in brief: (§5)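 Gastrointestinal damage in AlCl3-model rats, 28 days of oral dosing. Stomach and intestines were washed in cold PBS 0.01 M pH 7.4 and fixed 24 h in 10% neutral buffered formalin. After a 70% ethanol wash, haemorrhagic damage was measured by digital vernier caliper for the lesion index. HE-stained sections examined microscopically.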

[18] = Toxicity in AlCl3-induced Sprague-Dawley rat assessed as intestine lesion at 50 mg/kg, po after 28 days by H and E staining based microscopic method; format: organism-based; conditions: in vivo, 672 h, time 28 day; method in brief: as §5
[19] = Toxicity in AlCl3-induced Sprague-Dawley rat assessed as focal erosions in stomach at 50 mg/kg, po after 28 days by H and E staining based microscopic method; format: organism-based; conditions: in vivo, 672 h, time 28 day; method in brief: as §5
[20] = Toxicity in AlCl3-induced Sprague-Dawley rat assessed as focal erosions in intestine at 50 mg/kg, po after 28 days by H and E staining based microscopic method; format: organism-based; conditions: in vivo, 672 h, time 28 day; method in brief: as §5
[21] = Toxicity in AlCl3-induced Sprague-Dawley rat assessed as stomach lesion index at 5 mg/kg, po after 28 days by H and E staining based microscopic method; format: organism-based; conditions: in vivo, 672 h, time 28 day; method in brief: as §5
[22] = Toxicity in AlCl3-induced Sprague-Dawley rat assessed as reduction in HGB level at 5 mg/kg, po after 28 days by automated haematology analyser; format: organism-based; conditions: in vivo, 672 h, time 28 day; method in brief: as §2
[23] = Toxicity in AlCl3-induced Sprague-Dawley rat assessed as reduction in HCT level at 5 mg/kg, po after 28 days by automated haematology analyser; format: organism-based; conditions: in vivo, 672 h, time 28 day; method in brief: as §2
[24] = Toxicity in AlCl3-induced Sprague-Dawley rat assessed as reduction in serum albumin level at 5 mg/kg, po after 28 days by automated analyser; format: organism-based; conditions: in vivo, 672 h, time 28 day; method in brief: as §3
[25] = Toxicity in AlCl3-induced Sprague-Dawley rat assessed as reduction in total protein level at 5 mg/kg, po after 28 days by automated analyser; format: organism-based; conditions: in vivo, 672 h, time 28 day; method in brief: as §3
[26] = system: Rattus norvegicus; experiment: Antialzheimer activity against AlCl3-induced Sprague-Dawley rat assessed as reduction in hippocampal neuronal degeneration at 5 mg/kg, po after 28 days by H and E staining based microscopic method; format: functional, organism-based; conditions: time 28.0 day; method in brief: as §4
[27] = Toxicity in AlCl3-induced Sprague-Dawley rat assessed as intestine lesion index at 5 mg/kg, po after 28 days by H and E staining based microscopic method; format: organism-based; conditions: in vivo, 672 h, time 28 day; method in brief: as §5

With `Cc1nc(N)sc1C(=O)c1cnc2ccccn12` the inhibition in vivo at 50 mg/kg [1] was 53%.
For `Cc1ccn2c(C(=O)c3sc(N)nc3N(C)C)cnc2c1`, the Activity [2] was “Active”, the inhibition in vivo at 50 mg/kg [1] was 85% and the inhibition in vivo at 50 mg/kg [3] was 58%. For the same compound, the inhibition in vivo at 50 mg/kg [4] was 67%, the inhibition in vivo at 50 mg/kg [5] was 65% and the inhibition in vivo at 50 mg/kg [6] was 60%. For the same compound, the inhibition in vivo at 50 mg/kg [7] was 63%, the Activity [8] was “Active” and the Activity [9] was “Active”. The Activity [10] was “Active”, the Activity [11] was “Non-Toxic” and the Activity [12] was “Non-Toxic”. The Activity [13] was “Non-Toxic”, the Activity [14] was “Active” and the Activity [15] was “Active”. For the same compound, the Activity [16] was “Active”, the Activity [17] was “Non-Toxic” and the Activity [18] was “Non-Toxic”. The Activity [19] was “Non-Toxic” and the Activity [20] was “Non-Toxic”.
`Cc1ccn2c(C(=O)c3cnc(N)s3)cnc2c1` showed an inhibition in vivo at 50 mg/kg [1] of 77%, an inhibition in vivo at 50 mg/kg [3] of 30% and an inhibition in vivo at 50 mg/kg [4] of 24%. The inhibition in vivo at 50 mg/kg [5] was 36%, the inhibition in vivo at 50 mg/kg [6] was 23% and the inhibition in vivo at 50 mg/kg [7] was 18%.
Compound `Cc1ccc2ncc(C(=O)c3sc(N)nc3C)n2c1` has an inhibition in vivo at 50 mg/kg [1] of 33%.
In the case of `Cc1ccn2c(C(=O)c3sc(N)nc3C)cnc2c1`, the inhibition in vivo at 50 mg/kg [1] is reported as 66%.
In the case of `Nc1ncc(C(=O)c2cnc3ccccn23)s1`, the inhibition in vivo at 50 mg/kg [1] is reported as 33%.
With `Cc1cnc(NC(=O)C2=C(O)c3ccccc3S(=O)(=O)N2C)s1` [MELOXICAM] the Activity_index [21] was 12.19 mm, the Activity [22] was “Toxic” and the Activity [23] was “Toxic”. For the same compound, the Activity [24] was “Non-Toxic”, the Activity [25] was “Toxic” and the Activity [26] was “Active”. It also gave an Activity_index [27] of 29.15 mm.
Compound `Cc1nc(N)sc1C(=O)c1cnc2c(C)cccn12` has an inhibition in vivo at 50 mg/kg [1] of 45%.
Work on `Cc1ccc2ncc(C(=O)c3cnc(N)s3)n2c1` yielded an inhibition in vivo at 50 mg/kg [1] of 53%.
